# High-throughput results: PubChem BioAssay, several laboratories
# Sampled rows, rich in hits. Any-hit rate of the full collection: about 1.9%.
# Yeast superoxide: yeast age-related superoxide inhibition as caloric restriction mimetic; S. cerevisiae aged cells, superoxide DHE fluorescence; active compounds read low; superoxide response (% of plate mean), % at 10 µM; 330,000 compounds, 0.18% hits; AID 2690;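 active = superoxide response under a set limit, about three screen SD below normal, cut at about 65% in these data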;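 also: yeast aged for seven days with compound at 30 °C before DHE staining; 100% = average MFI of all compound-treated wells on the plate with controls excluded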
# UCH37 inh: inhibitors of human deubiquitinating enzyme UCH37; purified proteasome/UCH37, Ub-AMC cleavage fluorescence; inhibition, % (concentration not given with the values); 330,000 compounds, 0.33% hits; AID 588478;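 active = mean inhibition over replicate wells above about 20%, limit read from the data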;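 also: 0% = compound-free wells with enzyme and 100% = wells lacking proteasome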
# Target sequence (Q9Y5K5 whole entry, looked up): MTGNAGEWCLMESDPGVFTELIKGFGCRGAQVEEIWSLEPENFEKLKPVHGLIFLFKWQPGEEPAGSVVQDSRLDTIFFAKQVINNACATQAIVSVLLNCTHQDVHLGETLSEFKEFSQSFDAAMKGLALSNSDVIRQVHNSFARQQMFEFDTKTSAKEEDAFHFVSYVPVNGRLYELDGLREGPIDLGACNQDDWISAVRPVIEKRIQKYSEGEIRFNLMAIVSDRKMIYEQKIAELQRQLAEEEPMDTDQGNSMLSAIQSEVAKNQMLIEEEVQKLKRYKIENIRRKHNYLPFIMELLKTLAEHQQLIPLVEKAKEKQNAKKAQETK
#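 Test system – human UCH37 enzyme supplied as purified proteasome complex · Incubation – 30 min preincubation with enzyme, 25 min cleavage at room temperature · Detection – AMC fluorescence from Ub-AMC cleavage, excitation 355 nm, emission 460 nm · Benchmarks – no-proteasome wells (full inhibition) and compound-free wells (no inhibition)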
# PG9 binder: small molecules binding HIV-1 gp120 antibody PG9; inhibition, % at 6.7 µM; 360,000 compounds, 0.43% hits; AID 624416; TR-FRET gp120-PG9 antibody binding; in the data active = inhibition above about 8.5%
# beta cell repl: inducers of beta-cell replication in MIN6 cells. MIN6 cells proliferation, ATPlite luminescence, 48 h; cells starved in 0.2% serum; 100% = growth in 10% serum. proliferation, % at 10 µM. 330,000 compounds, 0.29% hits;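 active = compounds whose signal lies at least 3.5 SD above the mean of all wells on their plate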;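 also: 0% = DMSO-treated cells in low-serum medium and 100% = 10% serum control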
# Rce1 inhib: blocks yeast Ras-converting enzyme; Q03530; AID 2563; yeast membranes, quenched prenylated peptide cleavage fluorescence; 290,000 compounds, 0.27% hits; calls only;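 active = fall in fluorescence gain of 50% or more versus controls, with final raw signal at or below 3038400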;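 also: plate controls were neutral control wells for no effect and wells lacking membranes for full effect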
# Target sequence (Q03530 whole entry, looked up): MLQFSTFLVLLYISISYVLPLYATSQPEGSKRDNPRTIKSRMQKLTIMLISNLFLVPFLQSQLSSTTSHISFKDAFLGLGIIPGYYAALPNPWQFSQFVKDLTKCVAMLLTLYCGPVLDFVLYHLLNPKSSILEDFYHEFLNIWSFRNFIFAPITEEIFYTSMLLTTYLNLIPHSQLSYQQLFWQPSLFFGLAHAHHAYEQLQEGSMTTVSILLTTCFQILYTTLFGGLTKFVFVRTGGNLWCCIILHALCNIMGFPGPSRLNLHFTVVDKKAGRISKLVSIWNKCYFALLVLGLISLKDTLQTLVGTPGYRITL
# Rev-erbA mod: Rev-erb alpha (human) modulation. P20393. Rev-erbα–FITC-DNA binding, fluorescence polarization, 90 min. activity, % at 10 µM. 370,000 compounds, 0.79% hits. AID 1259318;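 active = activity above about 14%, limit read from the data; passing the limit was not always enough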;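 also: 0% = DMSO wells with 35 nM protein and 100% = DMSO wells with 750 nM protein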
# Starred values were filed as active, the others as inactive; i = inactive; nt = no result shown; + = active, no number.
SMILES,Yeast superoxide,UCH37 inh,PG9 binder,beta cell repl,Rce1 inhib,Rev-erbA mod
O=C(NN=Cc1ccccc1O)c1ccc2c(c1)OCO2,nt,-22.7,nt,nt,nt,nt
C/C(C=NNC(=O)c1cc(C(C)(C)C)[nH]n1)=C\c1ccccc1,nt,8.2,nt,nt,nt,nt
O=C(NCc1cccs1)c1cnc(Cl)c(Cl)c1,104.3,4.3,1.2,-4.7,i,1.2
COc1cc(C(=O)OCC(=O)Nc2ccc(SC(F)F)cc2)cc(OC)c1OC,93.5,nt,-1.0,-3.8,+,0.8
Fc1ccc(-c2cc3nc(-c4ccccc4)cc(N4CCN(CCN5CCOCC5)CC4)n3n2)cc1,nt,-247.4,-1.5,nt,+,5.0
O=C(COC(=O)Cn1cnc2ccccc21)Nc1cccc([N+](=O)[O-])c1,90.0,4.8,0.6,-3.1,i,-2.5
OC1CCN(C(c2ccc3ncccc3c2)c2nnnn2C2CCCCC2)CC1 (centres undefined),95.5,0.5,-1.8,1.2,+,5.8
COc1ccc2cc(C#N)c(SCC(=O)N3CCCC3)nc2c1,86.3,-24.5,-3.2,-0.5,i,-1.9
Cc1ccc(-n2nnnc2Sc2nc([N+](=O)[O-])nn2C)cc1C,114.6,20.1*,-0.1,-3.4,i,3.7
CCSc1nc2c(c(=O)[nH]1)C(c1ccccn1)C1=C(CC(C)(C)CC1=O)N2 (centres undefined),92.9,i,1.8,-1.7,+,4.3
Cc1ccc(C=NNC(=O)c2ccc3nc[nH]c3c2)s1,nt,8.4,nt,nt,nt,nt
Nc1c(Cl)cc(C2=NCCn3nc4cc(C(F)(F)F)ccc4c32)cc1Cl,99.6,1.5,2.6,-7.6,+,0.5
COC(=O)CSc1nc(N)c2c3c(sc2n1)C(c1ccccc1)SC(c1ccccc1)C3 (centres undefined),120.6,0.1,nt,-5.3,+,nt
CC(=NNC(=O)c1ccc(-c2ccccc2)cc1)c1cccc(N)c1,nt,1.2,nt,nt,nt,nt
COC/C=C/C1=CC2=CC(=O)C(C)(OC(=O)c3cnc4ccccc4n3)C(=O)C2=CN1CC1CC1 (centres undefined),90.4,40.7*,nt,-5.0,i,nt
Cc1ccn2c(=O)c(NC(=O)COc3ccccc3)c(C)nc2c1,98.8,-9.5,1.9,0.8,i,8.0
Cc1cc(C)n2cc(CSCC(=O)O)nc2n1,97.9,-213.1,-1.3,-2.7,+,-5.3
CC(=O)c1sc(NC(=O)c2ccco2)nc1-c1ccccc1,111.9,2.8,nt,-0.5,i,nt
Cc1nc2c(C)cccn2c(=O)c1NC(=O)COc1ccccc1,103.6,7.2,-1.9,2.0,+,-5.2
CCOC(=O)C[n+]1ccc2c([nH]c3ccccc32)c1C,90.0,i,2.1,0.4,+,-2.0
CC1(c2ccc(OC(F)F)cc2)NC(=O)N(N=Cc2c(O)ccc3ccccc23)C1=O (centres undefined),nt,1.5,nt,nt,nt,nt
COc1ccc(C(=O)NN=C(C)CC(=O)Nc2ccc(N(C)C)cc2)c(OC)c1,nt,0.2,nt,nt,nt,nt
CCOC(=O)COc1ccc(S(=O)(=O)NC2CC2)cc1,58.4*,0.6,-1.6,-2.5,i,3.3
Cc1cccc(OCC(=O)Nc2ccc(C(=O)c3ccc(C(=O)O)cc3)cc2)c1,118.4,34.7*,-1.1,-1.4,i,0.6
O=C(CN1CCCC1)NN=Cc1ccc(-c2cccc(Cl)c2)o1,nt,4.1,nt,nt,nt,nt
SMILES,Yeast superoxide,UCH37 inh,PG9 binder,beta cell repl,Rce1 inhib,Rev-erbA mod
CCCOc1ccc(C=NNC(=O)CN2CCCCC2)cc1,nt,0.1,nt,nt,nt,nt
CCOc1ccc(-n2nc3c(=S)[nH]nc(C)c3c2C)cc1,104.8,6.7,41.5*,0.0,i,3.7
CCOc1cc(/C=C2\SC(=O)N=C2N)ccc1O,100.5,12.3,-16.6,0.0*,i,2.6
Cc1nn(C)cc1C=NNC(=O)c1sc2ccccc2c1Cl,nt,9.5,nt,nt,nt,nt
O=C(CSc1cccc2cccnc12)NN=Cc1cccnc1,nt,-8.5,nt,nt,nt,nt
Cc1ccc(S(=O)(=O)c2cn(C)c3cc(N4CCOCC4)c(F)cc3c2=O)cc1,82.0,-50.5,0.2,-2.0,+,-2.9
O=C(CC=NOCc1ccc(Cl)cc1Cl)c1ccccc1,nt,0.0,nt,nt,nt,nt
CCOc1ccc(S(=O)(=O)N2CCOCC2)cc1NC(=O)C1CSC2(C)CCC(=O)N12 (centres undefined),102.4,0.4,0.2,0.8,i,-3.3
COCCCn1c(SCC(=O)c2ccccc2)nc2ccccc2c1=O,93.3,5.0,-0.9,3.6,i,3.1
CN(C)c1ccc(C(CNC(=O)c2ccccc2)c2c[nH]c3ccccc23)cc1 (centres undefined),94.5,3.1,-2.4,-2.6,i,3.5
CCc1ccc(NC(=O)C2CC(=O)N=C(N)S2)cc1 (centres undefined),105.2,3.9,-0.8,2.8,i,-2.2
CCOc1ccc(S(=O)(=O)Nc2cc(OC)c(OC)cc2C(=O)O)cc1,118.9,-0.4,-1.7,-1.6,+,-8.6
O=C(O)CCC(=O)c1ccc(-c2ccccc2)cc1,98.2,-5.5,0.5,-2.1,+,1.4
CCOC(=O)C=c1sc(=Cc2ccc(C(=O)OC)cc2)c(=O)n1CC(=O)Nc1ccccc1,nt,-3.9,nt,nt,nt,nt
Cn1c(Cl)c(C=NOC(=O)c2ccccc2Cl)c2ccccc21,nt,1.1,nt,nt,nt,nt
CN(Cc1c(C(=O)NN=Cc2ccccc2)nnn1-c1nonc1N)c1ccccc1,nt,2.2,nt,nt,nt,nt
CC(C)S(=O)(=O)C1=NSC2=NC(=O)/C(=C\c3ccc(-c4cccc(C(=O)O)c4)o3)C(=N)N21,nt,22.5*,-2.3,nt,nt,nt
O=C(OC[C@@H]1CCCN2CCCC[C@H]12)c1cc2ccccc2oc1=O,95.0,nt,-0.3,-1.2,+,-2.0
Cc1cccc2cc(-c3nc4c(C)cccn4c3NCc3ccco3)c(=O)[nH]c12,107.3,24.7*,-3.7,3.9,i,-0.1
C[C@@H]1NC(=O)c2cc([N+](=O)[O-])cc(I)c2NCC[C@@H](C(N)=O)NC(=O)[C@H](CC(N)=O)NC1=O,100.2,4.3,nt,-4.2,nt,nt
O=C(O)COc1ccccc1C=NNc1ccc(S(=O)(=O)N2CCOCC2)cc1[N+](=O)[O-],nt,23.0*,nt,nt,nt,nt
CN(N=Cc1cccs1)c1cc(=O)n(C)c(=O)[nH]1,nt,20.8*,nt,nt,nt,nt
CCn1cc(C(=O)NCc2ccccc2F)c(=O)c2ccc(C)nc21,112.7,2.3,nt,0.5,i,nt
COc1ccc(C2SCC(=O)N2CCCN(C)C)cc1 (centres undefined),108.9,33.9*,1.1,-3.5,i,-0.1
Cc1oc(-c2ccc(Cl)cc2)nc1CS(=O)CC(=O)NCc1ccco1 (centres undefined),81.6,2.2,-1.8,0.5,+,-4.1
C=CCn1cc(-c2ccc(Cl)cc2)cc(C#N)c1=O,95.8,-55.4,0.8,-1.2,i,-2.5
O=C(CC1S/C(=N/N=C/C=C/c2ccccc2)NC1=O)Nc1ccc(C(=O)O)cc1 (centres undefined),94.3,20.4*,-2.0,-4.2,i,2.2
CCOc1ccc(-c2c(C(=O)NN=Cc3ccsc3)nnn2-c2nonc2N)cc1,nt,5.0,nt,nt,nt,nt
